# Assay results published in paper PMC4378865 (Journal of biomolecular screening, 2014).
# What was measured:
# T. brucei MetRS [1] = target: T1, T. brucei MetRS (Trypanosoma brucei brucei, UniProt Q38C91); assay: Orthogonal fluorescence polarization AMP production assay; format: biochemical
# T1 sequence (Q38C91 1-773): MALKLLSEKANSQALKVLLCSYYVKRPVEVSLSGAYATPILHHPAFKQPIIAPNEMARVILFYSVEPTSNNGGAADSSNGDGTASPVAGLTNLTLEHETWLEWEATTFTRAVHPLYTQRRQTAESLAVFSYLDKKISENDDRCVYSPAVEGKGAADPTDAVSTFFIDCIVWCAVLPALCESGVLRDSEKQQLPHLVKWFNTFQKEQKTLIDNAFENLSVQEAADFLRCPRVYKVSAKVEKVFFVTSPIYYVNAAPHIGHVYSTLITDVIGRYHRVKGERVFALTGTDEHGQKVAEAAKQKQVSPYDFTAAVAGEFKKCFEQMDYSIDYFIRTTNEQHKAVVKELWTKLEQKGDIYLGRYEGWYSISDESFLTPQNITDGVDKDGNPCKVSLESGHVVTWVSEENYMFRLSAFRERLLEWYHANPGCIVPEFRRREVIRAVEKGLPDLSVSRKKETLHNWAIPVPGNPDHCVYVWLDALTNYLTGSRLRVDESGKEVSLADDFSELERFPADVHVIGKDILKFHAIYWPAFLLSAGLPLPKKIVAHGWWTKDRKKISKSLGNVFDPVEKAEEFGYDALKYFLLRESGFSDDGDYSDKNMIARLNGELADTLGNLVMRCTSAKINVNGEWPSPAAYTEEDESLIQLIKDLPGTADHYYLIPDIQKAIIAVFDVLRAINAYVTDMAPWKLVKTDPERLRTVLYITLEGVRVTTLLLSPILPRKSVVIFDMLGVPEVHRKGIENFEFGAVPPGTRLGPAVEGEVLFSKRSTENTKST
# In short: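 Concentration-response was run in triplicate as a 10-point serial dilution from 120 µM. AMP was detected by FP with a Transcreener AMP²/GMP² reagent (Cy5, excitation 620 nm, emission 688 nm), with FP = (S − P)/(P + S). Percent inhibition was normalized per plate between DMSO-only wells and wells with 1.5 µM reference inhibitor.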
# T. brucei MetRS [2] = target: T1, T. brucei MetRS; assay: Luminescence; format: biochemical
# Jurkat cells = assay: Jurkat cell cytotoxicity counterscreen; format: cell-based
# In short: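 Jurkat E6.1 suspension cells grown in RPMI-1640 with 10% dialyzed FBS, NEAA, pyruvate, HEPES, glutamine and antibiotic-antimycotic at 37 °C, 5% CO₂. CellTiter-Glo added, 10 min RT, then luminescence read. Tested in triplicate. Data normalized per plate: 8 µM doxorubicin as high control, DMSO as low control.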
# T. brucei MetRS [3] = target: T1, T. brucei MetRS; assay: Aminoacylation assay, incorporation of [3H]L-methionine into tRNA; format: biochemical
# [4] = cited from earlier work
# T. brucei MetRS [5] = target: T1, T. brucei MetRS; conditions: formerly shown; cited from earlier work
# [6] = target: T2, human mitochondrial MetRS (Homo sapiens, UniProt Q96GW9); assay: Aminoacylation assay, selectivity counterscreen; format: biochemical
# T2 sequence (Q96GW9 30-593): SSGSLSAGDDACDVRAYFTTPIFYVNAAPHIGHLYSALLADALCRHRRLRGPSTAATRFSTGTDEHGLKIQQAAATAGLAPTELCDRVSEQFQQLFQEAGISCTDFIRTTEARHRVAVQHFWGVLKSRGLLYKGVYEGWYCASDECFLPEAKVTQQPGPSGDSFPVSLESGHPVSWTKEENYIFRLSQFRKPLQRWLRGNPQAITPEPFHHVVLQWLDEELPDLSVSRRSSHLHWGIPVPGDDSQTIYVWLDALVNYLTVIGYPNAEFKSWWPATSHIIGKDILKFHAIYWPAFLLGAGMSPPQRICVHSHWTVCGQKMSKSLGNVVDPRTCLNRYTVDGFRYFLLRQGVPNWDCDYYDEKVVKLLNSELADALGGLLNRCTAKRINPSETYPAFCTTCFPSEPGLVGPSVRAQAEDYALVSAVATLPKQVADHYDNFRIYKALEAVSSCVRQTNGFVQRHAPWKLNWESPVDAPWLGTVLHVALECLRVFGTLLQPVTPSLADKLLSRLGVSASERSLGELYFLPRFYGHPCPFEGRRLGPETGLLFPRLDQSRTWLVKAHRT
# [7] = luminescence ATP depletion assay, 1536-well
# [8] = fluorescence polarization assay
compound,measurement,setting,value
Cn1nc(C(F)(F)F)c(-c2cccc(C(F)(F)F)c2)c1NC(=O)Nc1ccc(F)cc1 [CID 2810697],activity in fluorescence polarization assay,T. brucei MetRS [1]; dose response curve,inactivity
O=C(Cn1cc(C(=O)C(=O)N2CCOCC2)c2ccccc21)Nc1cccc(C(F)(F)F)c1 [CID 2973195],IC50,T. brucei MetRS [2]; [7],171 nM
same,pIC50,T. brucei MetRS [2]; [7],6.77
same,IC50,Jurkat cells; Jurkat cytotoxicity assay,> 83000 nM
same,pIC50,Jurkat cells; Jurkat cytotoxicity assay,< 4.08
same,IC50,T. brucei MetRS [1]; [8],292 nM
same,pIC50,T. brucei MetRS [1]; [8],6.53
O=C(CN1CCSC1=NCc1ccccc1)c1ccc(Cl)c(Cl)c1 [CID 4656759],% inhibition,T. brucei MetRS [3],28%
O=C(CCCSc1ccc(Cl)cc1)Nc1ccccc1O [CID 16312830],activity in the Jurkat cytotoxicity assay,"Jurkat cells; dose response, highest dilution 83.3 M",activity
"Oc1cc(NCCCNCc2cc(Cl)cc(Cl)c2)nc2ccccc12 [CID 18353708, 2-((3-((3,5-dichlorobenzyl)amino)propyl)amino)quinolin-4(1H)-one, reference compound]",IC50,T. brucei MetRS [2],24.2 ± 2.74 nM
same,Hill slope,"T. brucei MetRS [2]; luminescence ATP depletion assay, N=11",4.41 ± 0.56
same,bioavailability,[4],poor bioavailability
same,inhibition of T. brucei MetRS,T. brucei MetRS [5],sub-micromolar inhibition
same,IC50,T. brucei MetRS [1],30.3 ± 4.81 nM
same,Hill slope,"T. brucei MetRS [1]; fluorescence polarization assay, N=3",4.34 ± 0.17
COc1cccc(NC(=O)CSc2nnc3c(n2)[nH]c2ccc(C)cc23)c1 [CID 24793614],IC50,T. brucei MetRS [2]; [7],44 nM
CN(Cc1cc(Cl)cc(Cl)c1)[C@H]1C[C@H]2c3[nH]c4ccccc4c3CCN2C(=O)[C@H]1CO [CID 46902334],% inhibition,"[6]; at 1, human mitochondrial MetRS",14.3%
same,% inhibition,"[6]; at 10, human mitochondrial MetRS",80.3%
